Hits are enriched below; roughly 2.2% of the tested compounds scored in any of these assays.
SIAE inh: human SIAE inhibitors, primary screen, biochemical, fluorescence polarization, FP-Rh probe, 1536-well HTS; Sialate O-acetylesterase (Homo sapiens), Q9HAT2; SIAE FP-Rh probe binding; inhibition, % at 9.66 µM; 370,000 compounds, 0.69% hits; AID 1053197, 2014;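 active = inhibition above a cutoff: mean of compounds within the control limits plus 3 SD of those, cut at about 17% in these data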
TDP2 inh: human TDP2 enzyme inhibitors, primary screen, biochemical, epi absorbance, recombinant enzyme. inhibition, % at 12.8 µM. AID 720702, 2013. 370,000 compounds, 0.34% hits. T5PNP hydrolysis, p-nitrophenol absorbance 415 nm;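 active = inhibition above the mean of all tested compounds plus 3 SD, set per campaign, cut at about 25% in these data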
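Assay system: recombinant human TDP2 / Reagent: T5PNP substrate at 5 mM, a TopII-DNA adduct mimic / Measured by: epi absorbance from released p-nitrophenol / Evaluation: % inhibition relative to enzyme-containing and enzyme-free wells / Control set: enzyme-free and DMSO wells / Replicates: each compound tested once, singlicate / Schedule: enzyme reaction with compound for 2 h at 37 °C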
HTRA1 inh: HTRA1 serine protease inhibitors, primary screen, biochemical, fluorescence polarization, HTS; recombinant HTRA1, FP-rhodamine activity-based probe; AID 504803, 2011; 340,000 compounds, 0.5% hits; inhibition, % at 5.96 µM; Q92743; in the data active = inhibition above about 36%
mABHD4 FP: ABHD4 inhibitors, primary screen, biochemical, fluorescence polarization, mouse; (Lyso)-N-acylphosphatidylethanolamine lipase (Mus musculus), Q8VD66; purified mABHD4, FP-Rh probe fluorescence polarization; inhibition, % at 8.92 µM; 370,000 compounds, 0.54% hits; AID 720543, 2013;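 active = inhibition exceeding the mean over every tested compound plus 3 SD, cut at about 30% in these data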
Target sequence (Q8VD66 whole entry, looked up): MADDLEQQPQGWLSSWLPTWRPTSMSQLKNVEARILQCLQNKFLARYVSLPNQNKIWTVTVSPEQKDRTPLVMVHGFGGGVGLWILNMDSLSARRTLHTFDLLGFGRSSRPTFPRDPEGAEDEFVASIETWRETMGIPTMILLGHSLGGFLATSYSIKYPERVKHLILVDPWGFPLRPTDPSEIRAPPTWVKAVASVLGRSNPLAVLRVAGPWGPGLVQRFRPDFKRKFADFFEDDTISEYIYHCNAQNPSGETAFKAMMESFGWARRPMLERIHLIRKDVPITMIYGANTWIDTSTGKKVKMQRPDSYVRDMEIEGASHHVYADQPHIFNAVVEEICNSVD
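Assay system: mABHD4 protein; medium: HEPES pH 7.0, NaCl, Pluronic buffer; dosing: 8.92 µM, single dose; schedule: 45 min + 60 min at 25 °C; signal: FP readout, ex 525 nm / em 598 nm; read-out: normalized percent inhibition of probe labeling; repeats: single replicate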
TCR-CD3 inh: inhibitors of human TCR-CD3 interaction, primary screen, biochemical, fluorescence, TAMRA-labeled TCR probe. T-cell receptor (TCR). inhibition, % at 9.4 µM. 360,000 compounds, 0.37% hits; in the data active = inhibition above about 19%;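 note: recombinant mutant TCR 2C K166C tagged with TAMRA read by polarization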
LEDGF integ inh: blockers of LEDGF/p75-dependent integrase strand transfer – biochemical, TR-FRET, high throughput, primary screen; AID 743269, 2014; inhibition, % at 3.7 µM; TR-FRET IN-LEDGF/p75 DNA integration, Eu/Cy5; 370,000 compounds, 0.64% hits; HIV-1 integrase (with human LEDGF/p75);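 active = inhibition above the screen-wide mean plus 3 SD, cut at about 13% in these data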;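 note: signal is the Cy5 over europium emission ratio at 671 and 618 nm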
SIAE inh conf: human SIAE inhibitors, retest, confirmation, biochemical, fluorescence polarization, FP-Rh probe, triplicate | AID 1117263, 2014 | SIAE FP-Rh activity-based probe | 2,300 compounds, 13% hits | inhibition, % at 9.66 µM | shares compounds with SIAE inh;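 active = mean inhibition of the replicates above the hit cutoff set in the primary screen, cut at about 17% in these data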;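 note: inhibitors lower polarization as more probe stays unbound to SIAE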
Large screens that a line does not name were inactive (follow-up assays come after a bar, where shown).

O=C(NNc1nc2ccccc2o1)c1ccccc1	SIAE inh 18 (no result: HTRA1 inh) | SIAE inh conf inactive
CCOC(=O)N1CCN(Cc2c(F)cccc2Cl)CC1	SIAE inh 18 | SIAE inh conf inactive
CCOc1ccc(C2C(C(=O)OC)=CN(C(C)c3ccccc3)C=C2C(=O)OC)cc1 (configuration not stated)	SIAE inh 18.3 | SIAE inh conf inactive
C[C@H](CO)N1C[C@H](C)[C@H](CN(C)C(=O)Nc2ccc3c(c2)OCO3)OCc2cnnn2CCCC1=O	none (no result: HTRA1 inh)
C[N+]1(CCCCCCC(=O)/C=N/O)CCCCCC1	SIAE inh 19 | SIAE inh conf inactive
CCCN(CC1CC1)C(=O)c1oc(=O)c2ccccc2c1-c1ccc(C)cc1	none (no result: HTRA1 inh, TCR-CD3 inh)
Nc1ccccc1NC1=CC(=O)CC(c2ccco2)C1 (configuration not stated)	SIAE inh 19 | SIAE inh conf inactive
Nc1nc2c(ncn2[C@@H]2O[C@H](C(=O)N[C@H](Cc3ccccc3)C(=O)NC3CCCCC3)[C@@H](O)[C@H]2O)c(=O)[nH]1	SIAE inh 32 (no result: HTRA1 inh) | SIAE inh conf 35
CC1CCCCN1S(=O)(=O)c1ccc2c(c1)C(C)(C)C(=O)N2C (configuration not stated)	none
COc1c(Cl)cc(C(=O)NN)cc1Cl	none
COc1cccc(-c2cc(CNC(=O)[C@H]3O[C@@H](n4cnc5c(N)ncnc54)[C@H](O)[C@@H]3O)no2)c1	SIAE inh 20 (no result: HTRA1 inh) | SIAE inh conf 25
COC(CN(C)S(=O)(=O)c1cc2c3c(c1)CCC(=O)N3CCC2)OC	none
COc1cccc([C@@H]2NC(=O)C/C=C/[C@H](C)[C@H](c3cccc(OC)c3)NC(=O)C/C=C/[C@@H]2C)c1	none (no result: HTRA1 inh, TCR-CD3 inh)
O=C(COC(=O)c1cnccn1)N=c1sccn1Cc1ccccc1Cl	SIAE inh 20 | SIAE inh conf inactive
O=C(Nc1ccc(N2CCOCC2)cc1)c1cc(-c2ccncc2)nc2ccccc12	none
O=c1ccnc(Nc2ccc([N+](=O)[O-])cc2)[nH]1	none
S=C(NN=C1CCCCC1=NNC(=S)N1CCOCC1)N1CCOCC1	none (no result: HTRA1 inh)
O=S(=O)(c1ccc(NC(=S)N2CCCCC2)cc1)N1CCCCC1	none
CN(C)CCCN(C(=O)c1ccc(S(=O)(=O)N(C)Cc2ccccc2)cc1)c1nc2cc3c(cc2s1)OCO3	SIAE inh 21.7 | SIAE inh conf inactive
CC(=O)Nc1ccc(NC(=O)CC2Nc3cccc4cccc(c34)NC2=O)cc1 (configuration not stated)	none
COC(=O)[C@]12C[C@H](CC(=O)NCc3cccs3)C(=O)N(CCc3ccc(OC)c(OC)c3)C1=C[C@H](C(C)(C)C)O[C@@H]2C	none (no result: HTRA1 inh)
CC(C)C[C@H]1CNC(=O)C(=O)N1CC1CCN(CCc2ccccc2)CC1	none (no result: HTRA1 inh)
Nc1nnn(CC(=O)N/N=C/c2cn[nH]c2-c2ccccc2)n1	SIAE inh 21 | SIAE inh conf inactive
Cc1ccc(CC(=O)Nc2nccs2)cc1C	none
COC(=O)c1ccccc1N(C)S(=O)(=O)c1cc2c3c(c1)CCC(=O)N3CCC2	SIAE inh 32 | SIAE inh conf inactive
COCc1cc(=O)[nH]c2cc(NC(=O)C(C)(C)CCl)c(C)cc12	SIAE inh 97 | SIAE inh conf inactive
